The source of these data is ChEMBL document CHEMBL1125261, “1-Naphthylpiperazine derivatives as potential atypical antipsychotic agents” (J Med Chem, 1991).

For experiment [1], the target named is T1, Serotonin 2 (5-HT2) receptor (Rattus norvegicus, UniProt P30994+P08909+P14842). As to the kind of experiment: (§1) Compound was evaluated In vitro for its activity by binding to 5-hydroxytryptamine 2 receptor in the rat brain using [3H]ketanserin as radioligand. Format: tissue-based.
Experiment [2] has as its target Adrenergic receptor alpha. As to the kind of experiment: Compound was evaluated In vitro for its activity by binding to Alpha adrenergic receptor in the rat brain using [3H]prazosin as radioligand. Type of experiment: tissue-based.
For experiment [3], the system named is Rattus norvegicus. As to the kind of experiment: Compound was evaluated for the inhibition of apomorphine induced stereotypy behavior in rats after sc administration. Format: functional. Further details: unit not given here. The gist of the method: (§2)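 Male Sprague-Dawley rats (250–300 g, five per group) given test drug (2 mL/kg) or saline. At 1, 3 and 5 h they received apomorphine 0.75 mg/kg sc in water with 0.1% ascorbic acid. Stereotypy was rated every 10 min up to 50 min. ANOVA then Dunnett's t test over half-log dose multiples; MED was the lowest significant dose.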

Experiment [4] has as its target T2, 5-hydroxytryptamine receptor 1A (Rattus norvegicus, UniProt P19327).
T2 sequence (P19327 whole entry): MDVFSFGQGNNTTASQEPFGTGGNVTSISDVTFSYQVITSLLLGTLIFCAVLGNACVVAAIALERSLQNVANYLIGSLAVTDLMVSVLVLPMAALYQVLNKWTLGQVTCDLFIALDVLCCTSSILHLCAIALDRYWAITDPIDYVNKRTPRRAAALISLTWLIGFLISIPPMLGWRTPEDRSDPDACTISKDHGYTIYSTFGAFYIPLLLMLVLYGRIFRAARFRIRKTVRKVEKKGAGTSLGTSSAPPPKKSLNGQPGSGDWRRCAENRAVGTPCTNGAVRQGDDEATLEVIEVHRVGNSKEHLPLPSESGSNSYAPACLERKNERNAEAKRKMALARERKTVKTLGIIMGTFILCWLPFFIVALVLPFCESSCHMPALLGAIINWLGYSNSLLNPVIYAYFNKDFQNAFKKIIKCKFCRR
In words: Binding affinity to 5-hydroxytryptamine 1A receptor in the rat brain using [3H]8-hydroxy-2-(di-n-propylamine)tetralin as radioligand. Type of experiment: tissue-based. In short, it runs like this:
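Rat forebrain P2 membranes: lysed in 5 mM Tris acetate pH 7.4, washed, preincubated 30 min at 30 °C. Incubated with [3H]-8-OH-DPAT and test drug, 30 °C, 20 min; filtered, scintillation counted.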

The target in experiment [5] is T1, Serotonin 2 (5-HT2) receptor. The description is as §1. Format: tissue-based. In short, it runs like this:
(§3)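 Frozen male Sprague-Dawley rat brain cut into 20-μm cryostat sections. Incubated in 50 mM Tris pH 7.5 with 1 nM [3H]ketanserin and test drug, room temperature, 30 min; nonspecific binding with 2 μM pipamperone. Washed in ice-cold buffer, exposed to tritium film 6 weeks, read by densitometry.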
This is another data set of the same source.

Another experiment deals with D(2) dopamine receptor (Rattus norvegicus, UniProt P61169). In words: Binding affinity to dopamine receptor D2 in the rat brain using [3H]NPA as radioligand. Format: tissue-based. The gist of the method: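 Rat brain D2 binding with [3H]NPA as ligand. IC50 taken from dose-response curves over three log concentrations of test compound, each in triplicate.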
Chain of D(2) dopamine receptor (P61169 whole entry): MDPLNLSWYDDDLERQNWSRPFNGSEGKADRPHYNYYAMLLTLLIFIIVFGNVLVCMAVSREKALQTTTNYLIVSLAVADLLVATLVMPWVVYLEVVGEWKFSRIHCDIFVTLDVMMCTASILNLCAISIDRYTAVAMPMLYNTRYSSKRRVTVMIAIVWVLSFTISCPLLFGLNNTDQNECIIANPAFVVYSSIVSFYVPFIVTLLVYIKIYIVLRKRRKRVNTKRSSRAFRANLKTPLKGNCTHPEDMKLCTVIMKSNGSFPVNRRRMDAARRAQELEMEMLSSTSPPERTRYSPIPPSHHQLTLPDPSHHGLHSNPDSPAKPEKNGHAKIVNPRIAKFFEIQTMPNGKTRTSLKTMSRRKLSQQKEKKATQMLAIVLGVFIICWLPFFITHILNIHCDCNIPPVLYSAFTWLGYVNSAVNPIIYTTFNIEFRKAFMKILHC
For experiment [6], the target named is Adrenergic receptor alpha. In words: In vitro binding activity against Alpha receptor in rat brain using [3H]prazosin. Format: tissue-based. The gist of the method: (§4)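 Whole rat brain minus cerebellum homogenized and washed twice in 50 mM Tris-HCl pH 7.7, resuspended in Tris pH 8.0. Incubated in triplicate with 0.22 nM (final) [3H]prazosin and drug, 25 °C, 30 min. Blank was 50 μM norepinephrine. Filtered through glass fiber and scintillation counted. IC50 from three log concentrations in triplicate.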

Experiment [7] relates to Rattus norvegicus. As to the kind of experiment: Compound was evaluated for the inhibition of haloperidol induced catalepsy behavior in rats after sc administration; Inactive. Format: functional, organism-based.
The subject of experiment [8] is Rattus norvegicus. As to the kind of experiment: Antipsychotic activity determined in vivo by inhibition of amphetamine induced locomotor behavior in rats by the sc administration. Format: functional. The gist of the method: (§5)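 Male Sprague-Dawley rats (275–325 g, eight per group) habituated overnight in automated activity boxes, then dosed with test compound suspended in 90% saline/5% ethanol/5% Emulphor. d-Amphetamine sulfate 1.36 mg/kg given 1 h later. Floor quadrant crossings counted over 3 h. ANOVA with Dunnett's test; ED50 and 95% confidence limits by probit analysis of means converted to percent inhibition.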

For experiment [9], the system named is Rattus norvegicus. As to the kind of experiment: Compound was evaluated for the inhibition of haloperidol induced catalepsy behavior in rats after sc administration. Format: functional. Set-up: unit not given here. In short, it runs like this: (§6)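 Catalepsy was tested on a horizontal rod after 3 h. Test drug or vehicle was then given and catalepsy duration scored every 30 min for 2.5 h. One-way ANOVA with Dunnett's test over half-log dose multiples; MED was the lowest significant dose.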

Experiment [10] relates to Rattus norvegicus. In words: Antipsychotic activity determined in vivo by inhibition of amphetamine induced locomotor behavior in rats by the po administration. Type of experiment: functional. In short, it runs like this: as §5
Experiment [11] addresses T1, Serotonin 2 (5-HT2) receptor. As to the kind of experiment: Compound was evaluated for its activity by binding to 5-hydroxytryptamine 2 receptor in the rat brain using [3H]ketanserin as radioligand. Type of experiment: tissue-based. The gist of the method: as §3
In experiment [12] the test system is Rattus norvegicus. In words: Compound was evaluated for inhibition of apomorphine induced stereotypy behavior in rats after sc administration. Format: functional. The gist of the method: as §2
The test system of experiment [13] is Rattus norvegicus. In words: Compound was evaluated for the inhibition of haloperidol induced catalepsy behavior in rats after po administration. Format: functional. In short, it runs like this: as §6
Experiment [14] deals with Rattus norvegicus. In words: Compound was evaluated for the inhibition of apomorphine induced stereotypy behavior in rats after po administration. Type of experiment: functional. In short, it runs like this:
as §2

The subject of experiment [15] is Rattus norvegicus. As to the kind of experiment: Compound was evaluated for the inhibition of apomorphine induced stereotypy behavior in rats after ip administration. Format: functional. In short, it runs like this:
as §2

The target of experiment [16] is Adrenergic receptor alpha. As to the kind of experiment: Compound was evaluated In vitro for its activity by binding to Alpha receptor in the rat brain using [3H]prazosin as radioligand. Format: tissue-based. The gist of the method: as §4

Calls of active or inactive are those of the source. The calls are words filed in the database; no cut-off is given here.

For orientation: IC50 means the midpoint of a concentration-inhibition curve. With `Oc1nc2ccc(CCN3CCN(c4cccc5ccccc45)CC3)cc2s1`, the values for the IC50 in experiment [1], in experiment [2] and in [4] were 50 nM, 24 nM and 2.2 nM, respectively. In the experiment with Rattus norvegicus [3], this molecule came in with an MED of more than 10.
Turning to `CC1(C)C(=O)Nc2ccc(CCN3CCN(c4cccc5ccccc45)CC3)cc21`, the 50% inhibitory concentration (IC50) in experiment [5] was 11.8 nM; at D(2) dopamine receptor, 86 nM; in experiment [6], 40 nM; in experiment [4], 6.9 nM.
Consider `CCN1C(=O)Cc2cc(CCN3CCN(c4cccc5ccccc45)CC3)ccc21`, for which the IC50 stood at 81.2 nM at D(2) dopamine receptor, 248 nM in experiment [6] and 2.9 nM in [4].
With `O=C(CCCN1CCC(O)(c2ccc(Cl)cc2)CC1)c1ccc(F)cc1` [HALOPERIDOL], in the experiment with Rattus norvegicus [7], the MED result is “inactive”. This molecule also displayed an MED in the experiment on Rattus norvegicus [3] of 0.032.
Broadly, the ED50 is the dose that gives a 50% effect, or the effect in half of the subjects. Take `Oc1nc2ccc(CCN3CCN(c4cccc5ccccc45)CC3)cc2o1`: the ED50 with Rattus norvegicus [8] was determined as 1.6 mg/kg; in the experiment with Rattus norvegicus [10], 40.5 mg/kg. The IC50 in experiment [5] turned out to be 10 nM; on D(2) dopamine receptor it was 44 nM; in experiment [6], 45 nM; in experiment [4], 6.2 nM. Further, the results for the MED in the experiment on Rattus norvegicus [9] and in the experiment on Rattus norvegicus [3] were more than 10 and 10, respectively.
Turning to `c1ccc2c(N3CCN(CCc4ccc(-c5csnn5)cc4)CC3)cccc2c1`, the figures for the 50% inhibitory concentration (IC50) (on D(2) dopamine receptor; in experiment [6]; in experiment [11]) were 83 nM, 105 nM and 237 nM, respectively. The molecule also returned an MED with Rattus norvegicus [3] of more than 10.
For the molecule `Cc1nc(-c2ccc(CCN3CCN(c4cccc5ccccc45)CC3)cc2)cs1`, the 50% inhibitory concentration (IC50) on D(2) dopamine receptor worked out at 108 nM; in [6] it was 166 nM. In addition, the MED with Rattus norvegicus [3] was more than 10.
On to `CN1CCN(C2=Nc3cc(Cl)ccc3Nc3ccccc32)CC1` [CLOZAPINE], for which the median effective dose (ED50) in the experiment on Rattus norvegicus [8] is 6.9 mg/kg. Also, in the experiment on Rattus norvegicus [7], the MED entry is “inactive”.
The molecule `Cc1sc(N)nc1-c1ccc(CCN2CCN(c3cccc4ccccc34)CC2)cc1` returned an ED50 with Rattus norvegicus [8] of more than 10 mg/kg. Besides, the MED with Rattus norvegicus [12] and in the experiment on Rattus norvegicus [9] was more than 3.2 each time. The figures for the half-maximal inhibitory concentration (IC50) (at D(2) dopamine receptor; in experiment [6]) were 159 nM and 234 nM, respectively.
Molecule `c1ccc2c(N3CCNCC3)cccc2c1` returned an IC50 in experiment [11] of 62 nM.
In the experiment with Rattus norvegicus [8], `Oc1nc(-c2ccc(CCN3CCN(c4cccc5ccccc45)CC3)cc2)cs1` came in with an ED50 of more than 10 mg/kg. For the same molecule, the MED with Rattus norvegicus [9] was 10; in the experiment with Rattus norvegicus [3], more than 17.8. The IC50 at D(2) dopamine receptor worked out at 80 nM; in experiment [6], 65 nM; in experiment [11] it was 249 nM.
Consider `Nc1nc(-c2ccc(CCN3CCN(c4cccc5ccccc45)CC3)cc2)cs1`, for which the MED amounted to 3.2 in the experiment with Rattus norvegicus [13], 32 in the experiment with Rattus norvegicus [14] and 10 in the experiment with Rattus norvegicus [15]. For the same molecule, the 50% inhibitory concentration (IC50) in [1] was 385 nM; at D(2) dopamine receptor, 72 nM; in experiment [6], 135 nM; in experiment [4], 11 nM. The same molecule had an ED50 with Rattus norvegicus [10] of 25.3 mg/kg.
For the molecule `O=C1Cc2cc(CCN3CCN(c4cccc5ccccc45)CC3)ccc2N1`, the ED50 in the experiment on Rattus norvegicus [8] came to 1.21 mg/kg; with Rattus norvegicus [10] it was 13.3 mg/kg. Besides, the values for the MED in the experiment on Rattus norvegicus [13] and in the experiment on Rattus norvegicus [9] were 10 and more than 10, respectively. Besides, the IC50 was determined as 20 nM in [1], 38 nM at D(2) dopamine receptor, 24 nM in experiment [6] and 4.87 nM in experiment [4].
With `CNc1nc(-c2ccc(CCN3CCN(c4cccc5ccccc45)CC3)cc2)cs1`, the results for the IC50 (at D(2) dopamine receptor; in [16]) were 155 nM and 252 nM, respectively. In the experiment on Rattus norvegicus [3], this molecule had an MED of more than 10.
